Screening data as filed in PubChem.
NALP3 yeast inh: inhibitors of NALP3 inflammasome in yeast. Yeast reconstituted NLRP3/ASC/caspase-1, beta-gal luminescence, 24 h. inhibition, % at 10 µM. hit rate 0.39% among 330,000. AID 2825;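 active = inhibition of 50% or more; inactive = inhibition below 50%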
CSC inhib: blocks cancer stem cells; cancer stem cell-like cells viability, luminescence; inhibition, % at 7.5 µM; hit rate 1.1% among 300,000; in the data active = inhibition above about 75%; inconclusive = no clear call, values can overlap the other calls; tested in HMLE shEcad cells
T cruzi repl: blocks replication of Trypanosoma cruzi; T. cruzi beta-gal in NIH3T3, luminescence, 90 h; inhibition, % (test concentration not listed); hit rate 1.4% among 300,000;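 active = mean inhibition across valid replicates above about 55%, limit read from the data; inconclusive = mean below that limit but half or more replicates reach it; inactive = mean below it, under half of replicates reach it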;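 note: signal also drops with host cell toxicity which is not excluded here; higher percent means less beta-gal luminescence so fewer parasites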
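Test system: β-gal T. cruzi (Tulahuen C4) inside NIH/3T3 cells / Quantity: 5,000 cells/well / Measured by: luminescence from GalScreen with 0.05% NP40, read after 60 min / Medium: DMEM plus 2% FBS / Measure: parasite load inhibition, % / Reagent: Tulahuen C4 trypomastigotes, 5000/well / Schedule: co-culture of at least 90 h after 3 h attachment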
Mdm2-MdmX inh: inhibitors of human Mdm2/MdmX interaction | SaOS-2 split-luciferase Mdm2/MdmX complementation, luminescence | AID 485346 | inhibition, % at 8 µM | O15151+Q00987 | hit rate 3% among 330,000;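 active = inhibition of at least 50% at 8 µM in the primary screen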
Beta cell apopt: blocks beta cell apoptosis; INS-1E cytokine-induced death, ATP luminescence, 48 h; percent of positive-control rescue, neutral wells zero; protection from apoptosis, % (concentration not given with the values); hit rate 0.8% among 300,000;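 active = Every replicate reaches about 75%, or at least half do and their mean reaches it too, limit read from the data; inconclusive = At least half of replicates reach the limit but their mean does not; inactive = Under half of replicates reach the limit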;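 note: higher means more ATP so stronger rescue from cytokine killing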
Calb FLC: affects C. albicans growth with fluconazole; C. albicans CaCi-2 + fluconazole, Alamar Blue growth, 48 h; growth inhibition, % (concentration not given with the values); hit rate 0.57% among 300,000; AID 1979;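 active = growth inhibition above about 58% in most replicates, limit read from the data, passing the limit was not always enough; inconclusive = exactly half the replicates above a set limit; inactive = most replicates below a set limit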;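 note: all wells also contain fluconazole at 8 µg/ml as a sub-toxic cotreatment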
Mdm2 MdmX conf: human Mdm2/MdmX binding inhibition, confirmed. hit rate 55% among 10,000. inhibition, % at 8 µM. luminescent assay. shares compounds with Mdm2-MdmX inh. AID 489028; in the data active = inhibition above about 40%
FLuc counter: inhibits full-length luciferase, flagging false Mdm2/MdmX hits; shares compounds with Mdm2-MdmX inh; SaOS-2 full-length luciferase counterscreen, luminescence; inhibition, % at 8 µM; hit rate 77% among 6,200; AID 504607;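 active = mean inhibition at 8 µM reaching about 37%, which flags the compound as non-specific, limit read from the data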;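 note: p53-null SaOS-2 cells with luciferase driven by a doxycycline-inducible promoter; compound on cells about two nights before reading with doxycycline added after day one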
A number is an active result; i = inactive; ? = inconclusive; nt = no result given. Compounds with a hit are over-represented: about 5.3% of the library has one in this group of screens.

SMILES	NALP3 yeast inh	CSC inhib	T cruzi repl	Mdm2-MdmX inh	Beta cell apopt	Calb FLC	Mdm2 MdmX conf	FLuc counter
COc1cc(C=C2C(=O)NC(=O)NC2=O)cc(OC)c1OC	i	i	i	i	i	i	nt	nt
CCOC(=O)c1cc2c(cn1)[nH]c1ccccc12	i	i	i	i	i	i	nt	nt
CC1Oc2cc3c(-c4c(O)cc(O)c5c(O)c6c(cc45)OC(C)C(C)C6=O)c(O)cc(O)c3c(O)c2C(=O)C1C (stereo not given)	i	i	i	89	109	i	73	i
OCCNCCc1c[nH]c2ccc(OCc3ccccc3)cc12	i	i	i	i	i	i	nt	nt
O=C1NC(=O)C(=Cc2cn(CCOc3ccc4c(c3)OCO4)c3ccccc23)C(=O)N1	i	i	i	59	i	i	i	nt
CC(=O)O[C@H]1C(=O)[C@@]2(C)C([C@H](OC(=O)c3ccccc3)[C@]3(O)C[C@H](O)C(C)=C1C3(C)C)[C@]1(OC(C)=O)CO[C@@H]1C[C@H]2O (stereo not given in full)	i	i	i	i	nt	i	nt	nt
Cc1cc([N+](=O)[O-])c2ccccc2[n+]1[O-]	i	i	79	99	115	?	100	51
CCCNC(=O)N1[C@H]2CC[C@@H]1C(C(=O)OC)=C(c1cccc(C#N)c1)C2	i	i	nt	i	i	nt	nt	nt
O=[N+]([O-])c1ccc(Cl)c([N+](=O)[O-])c1	i	102	nt	87	i	nt	i	nt
CC(C)CNC(=O)c1c(N)n(Cc2ccc3c(c2)OCO3)c2nc3ccccc3nc12	i	i	i	61	i	i	i	nt
Cc1ccccc1-[n+]1c(-c2ccccc2)cc(-c2ccccc2)cc1-c1ccccc1	i	i	i	88	100	112	88	i
C=C1C(=O)O[C@@H]2C[C@@H](C)[C@@H]3C=CC(=O)[C@@]3(C)[C@@H](OC(=O)CC(=O)O[C@H]3[C@@H]4C(=C)C(=O)O[C@@H]4C[C@@H](C)[C@@H]4C=CC(=O)[C@]43C)[C@H]12	i	122	i	97	132	i	100	i
Cc1cc(OCC(=O)N2C[C@H]3C[C@@H](C2)c2cccc(=O)n2C3)c2c(C)cc(=O)oc2c1	i	i	i	i	i	i	nt	nt
C=C1C(=O)O[C@H]2C[C@@H](C)[C@@H]3C=CC(=O)[C@@]3(C)C[C@H]12	i	89	i	100	104	i	96	53
COc1ccccc1OCCCn1cc(C(=O)c2ccco2)c2ccccc21	i	i	i	i	i	i	nt	nt
CC(=O)c1c(C)n(Cc2ccccc2Cl)c2ccc(O)cc12	i	i	i	52	i	i	i	110
C=C1C(=O)O[C@H]2[C@H]1[C@H](OC(=O)CC(=O)O[C@@H]1C[C@@H](C)[C@@H]3C=CC(=O)[C@@]3(C)[C@H]3OC(=O)C(=C)[C@H]13)C[C@@H](C)[C@H]1C=CC(=O)[C@]12C	i	i	i	i	i	i	nt	nt
COc1cc(CC(=O)N2C[C@H]3C[C@@H](C2)c2cccc(=O)n2C3)cc(OC)c1OC	i	i	nt	i	i	nt	nt	nt
c1ccc(Nc2ccc(Nc3ccccc3)cc2)cc1	i	i	nt	i	i	nt	nt	nt
O=C(Nc1cccc(C(F)(F)F)c1)OC1CN2CCC1CC2 (stereo not given)	i	nt	i	i	nt	i	nt	nt
C=C1C(=O)[C@@]23C[C@H]4[C@@H]5[C@@]6(C)CCC[C@@]57[C@@H]2[C@@H](O)[C@@H]1C[C@H]3[C@H]7N4C6	i	i	i	100	i	i	90	52
Cc1ccc(C2=CCNCC2)cc1	i	i	i	i	i	i	nt	nt
NC(=O)c1cn(C2OC(CO)C(O)C2O)c2ncnc(N)c12 (stereo not given)	i	i	57	100	nt	i	99	i
Cc1ccc(-c2cc(-c3ccc(C)cc3)[n+](-c3ccc(C(=O)O)cc3)c(-c3ccc(C)cc3)c2)cc1	i	i	i	i	i	i	nt	nt
COC(=O)C1=C(c2ccc(F)cc2OCc2ccccc2)C[C@@H]2CC[C@H]1N2C(=O)NCc1ccccc1Br	i	i	nt	i	i	nt	nt	nt
SMILES	NALP3 yeast inh	CSC inhib	T cruzi repl	Mdm2-MdmX inh	Beta cell apopt	Calb FLC	Mdm2 MdmX conf	FLuc counter
C[C@]12CC[C@H](O)CC1=CCC1C2CC[C@@]2(C)C1C[C@@H]1CC(=O)O[C@@H]12 (stereo not given in full)	i	i	nt	i	i	nt	nt	nt
C[C@H]1CCC/C=C/C2C[C@H](O)CC2[C@H](O)/C=C/C(=O)O1 (stereo not given in full)	i	113	i	100	99	nt	99	51
CCCOC(=O)c1ccc(-[n+]2c(-c3ccccc3)cc(-c3ccccc3)cc2-c2ccccc2)cc1	i	i	55	89	123	i	87	i
C[C@H]1CC[C@@H]2[C@@H](C)[C@H]3[C@H](C[C@H]4[C@@H]5CC=C6C[C@@H](O[C@@H]7O[C@H](CO)[C@H](O)[C@H](O[C@@H]8O[C@H](CO)[C@@H](O)[C@H](O)[C@H]8O)[C@H]7O[C@@H]7O[C@@H](C)[C@H](O)[C@@H](O)[C@H]7O)CC[C@]6(C)[C@H]5CC[C@]34C)N2C1	i	i	i	60	i	i	i	nt
O=C(c1ccco1)c1cn(Cc2ccc(Cl)cc2)c2ccccc12	i	i	i	51	i	i	i	68
Clc1ccc(CO/N=C(\Cn2ccnc2)c2ccc(Cl)cc2Cl)c(Cl)c1	i	103	68	56	88	nt	i	nt
Cc1cc(OCC(=O)NCC(O)c2ccccc2)c2c3c(c(=O)oc2c1)CCC3 (stereo not given)	i	i	i	i	i	i	nt	nt
C[C@]12CC[C@@H](O)CC1=CCC1C2CC[C@@]2(C)C1CC[C@@H]2N (stereo not given in full)	i	i	nt	i	i	nt	nt	nt
C#C[C@]1(O)CC[C@H]2[C@@H]3CCC4=Cc5nc6nc7ccccc7n6cc5C[C@]4(C)[C@H]3CC[C@@]21C	i	i	nt	55	i	nt	i	nt
CCSP1(=S)N=C(N2CCOCC2)C(C#N)=C2CCCN21 (stereo not given)	i	i	i	i	i	nt	nt	nt
CC(=O)O[C@H]1C(=O)[C@@]2(C)C([C@H](OC(=O)c3ccccc3)[C@]3(O)C[C@H](OC(=O)[C@H](O)[C@@H](NC(=O)Cc4ccccc4)c4ccccc4)C(C)=C1C3(C)C)[C@]1(OC(C)=O)CO[C@@H]1C[C@@H]2O (stereo not given in full)	i	i	i	66	i	i	66	42
O=C(NC(=C(Cl)Cl)P(=O)(c1ccccc1)c1ccccc1)c1ccccc1	i	i	i	i	i	i	nt	nt
CSCCC(NC(=O)CCC(=O)OC1CC[C@H]2[C@@H]3CC[C@H]4CC(=O)CC[C@]4(C)[C@H]3CC[C@]12C)C(=O)O (stereo not given in full)	i	i	i	i	i	i	nt	nt
O=[N+]([O-])c1ccc(O)c([N+](=O)[O-])c1	i	i	i	i	i	nt	nt	nt
Cc1ccc(-c2cc(-c3ccccc3)cc(-c3ccccc3)[n+]2-c2ccc(C(=O)O)cc2)cc1	i	i	i	i	i	i	nt	nt
